Compound activity (PubChem)
Shown are actives, neighbours in structure and some others; about 2% of the full set was active somewhere.
PABP1 MLLE inh: inhibitors of microRNA-mediated deadenylation, human PABP1 MLLE binding | inhibition, % at 20 µM | GST-MLLE / FITC-PAM2 fluorescence polarization | actives 0.36% (n = 360,000); in the data active = inhibition above about 35%, passing the limit was not always enough;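 note: plate controls were DMSO wells with GST-MLLE for no effect and wells lacking GST-MLLE protein for full effect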
NS3 helicase inh: HCV NS3 helicase inhibition. inhibition, % at 10.9 µM. actives 0.56% (n = 290,000). NS3 helicase DNA unwinding, Cy5 molecular beacon fluorescence;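 active = inhibition above the mean of all tested compounds plus 3 SD, set per campaign, cut at about 35% in these data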;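 note: 0% = DMSO wells and 100% = thioflavine S control wells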
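Compound dosing – single dose, 10.9 µM nominal final, DMSO 0.8% final · System – NS3 helicase fragment of HCV · Buffer or medium – MOPS pH 6.5, MgCl2, DTT, Tween20, BSA · Signal – Cy5 beacon fluorescence read at start and 1 h · Also added – annealed dual-labelled DNA beacon duplex, ATP-started · Schedule – 1 h at 25 °C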
core dimer inh: HCV core protein dimerization inhibition; TR-FRET GST/Flag-core106 dimerization, 1536-well; inhibition, % at 5 µM; actives 0.33% (n = 300,000);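 active = inhibition above the mean of all tested compounds plus 3 SD, set per screening campaign, cut at about 45% in these data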
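Assay system: Tagged HCV core106 pair (GST and Flag) | Buffer or medium: KF-containing HEPES buffer, pH 7.45, DTT, CHAPS, BSA | Also added: Eu donor and XL665 acceptor anti-tag antibodies | Dosing: One concentration, 5 µM, in 0.5% DMSO | Timing: 4 h at 22.5 °C | Technique: TR-FRET 671 and 617 nm emission | Repeats: Singlicate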
FID counter: fluorescent intercalator displacement, NS3 helicase counter-screen; DNA fluorescent intercalator displacement, fluorescence; inhibition, % at 7.9 µM; AID 1845; actives 0.17% (n = 290,000); in the data active = inhibition above about 37%;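 note: 0% = vehicle and 100% = reference compound; higher means more ethidium bromide displaced from hairpin DNA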
eIF4H FP inh: inhibitors of RNA binding by human eIF4H; Q15056; eIF4H fluorescence polarization binding assay; inhibition, % at 35 µM; actives 0.94% (n = 290,000);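 note: calls also rest on retests at 20 µM and on dose response follow-up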
PABP polyA inh: PABP-poly(A) binding inhibition. inhibition, % at 35 µM. AID 2014. P11940. PABP-poly(A) RNA binding, fluorescence polarization. actives 1% (n = 290,000);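 note: calls also rest on retests at 20 µM and on dose response follow-up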
* marks the source's active call; other numbers are inactive results; u = inconclusive; x = no result shown. Unless noted, the rule behind the calls is not given here.

SMILES	PABP1 MLLE inh	NS3 helicase inh	core dimer inh	FID counter	eIF4H FP inh	PABP polyA inh
CS(=O)(=O)NCCSCc1ccccc1	0	6	-13	2	-4	-6
N#CC(C(=O)NCCc1ccccc1)c1nc2ccccc2nc1N1CCCCC1 (centres undefined)	-79	9	0	-1	36	11
CSCCC(NC(=O)c1ccco1)C(=O)N1CCN(c2ccccc2O)CC1 (centres undefined)	-7	x	x	x	x	x
CCc1ccc(C(O)c2ncc(-c3ccccc3F)[nH]2)cc1 (centres undefined)	-6	x	x	x	x	x
COc1ccc(-c2csc(Nc3ccc(Oc4ccccc4)cc3)n2)cc1	-17	x	x	x	x	x
CN(C)CCCNC(=O)/C(=C\c1ccc(-c2cccc([N+](=O)[O-])c2)o1)NC(=O)c1ccccc1	8	-52	-30	44*	4	0
CCOC(=O)C1=C(COC(=O)c2ccc(OC)c(S(=O)(=O)N3CCOCC3)c2)NC(=O)NC1C (centres undefined)	-15	x	x	x	x	x
O=C(O)CNC(=O)CC1S/C(=N/N=C2\CSC(=O)N2)NC1=O (centres undefined)	42*	4	1	-6	14	8
O=C(Cc1c(F)cccc1Cl)c1ccc(O)cc1O	17	-4	4	-4	63	58*
CCOC(=O)C1=NOC(COc2ccccc2C=O)C1 (centres undefined)	17	5	7	-5	6.7*	67*
COC(=O)C1=C(C)N(Cc2ccccc2)C(=NCc2ccc(OC)cc2)N[C@H]1c1cccc(F)c1	-115	-93	-27	20	1	58*
O=C1C(Cl)=C(N2CCN(Cc3ccccc3)CC2)C(=O)N1c1ccccc1	21	8	7	1	u	66*
CCc1cc(C(=O)c2ccccc2OC)c(N)s1	37*	-7	-3	-9	-5	-2
COc1ccc([C@H]2C[C@H](O)[C@@H](n3cc(-c4ccc(F)cc4)nn3)CN2Cc2cccs2)cc1	0	x	x	x	x	x
Cc1cc(C)c(-c2csc(NC(=O)COC(=O)c3ccc4c(c3)OCO4)n2)c(C)c1	3	8	5	-6	1	4
N#CC1=C(N)NC(=S)C(C(N)=O)C1c1ccc([N+](=O)[O-])cc1 (centres undefined)	39*	-7	1	2	8	2
CCCc1cc(C(=O)Nc2cc(OC)ccc2OC)cs1	4	-6	-4	-28	29	9
O=C(O)c1ccc(-n2cccc2/C=C2/NC(=O)N(c3ccccc3)C2=O)cc1	-41	17	-16	-32	97*	84*
Cc1ccc(C(=O)Nc2ccccc2N2CCCCC2)cc1	-7	-2	-2	-22	-6	-5
Cc1nc(C)c(C(=O)Nc2ncc([N+](=O)[O-])s2)o1	12	13	3	2	54	8.2*
CCOCC(=O)Nc1nc2ccc(C)cc2s1	41*	9	-2	-2	-3	2
Cc1cc(C(F)(F)F)n(-c2nc(C(=O)O)cs2)n1	-9	-1	-2	1	1.5*	73*
COc1ccc(N=C2NN=C(c3c(C)[nH]c4ccccc34)CS2)cc1	-125	-11	-35	-2	2	6
Oc1ccc(/C=N/NC(=S)Nc2cccnc2)cc1O	40*	4	-17	-3	68	1.5*
COc1cc2ccccc2cc1C(=O)NC(=S)Nc1ccc(C(=O)O)cc1	26	18	12	-35	37	0
SMILES	PABP1 MLLE inh	NS3 helicase inh	core dimer inh	FID counter	eIF4H FP inh	PABP polyA inh
CC(O)/C=C/c1cccc[n+]1C (centres undefined)	-117	2	-6	-1	14	85*
c1coc(-c2cnc3ccccc3n2)c1	27	x	x	x	x	x
O=C1N=c2ccccc2=C1c1c(O)n(-c2cccc(F)c2)[nH]c1=O	38*	23	-2	-14	11	-2
O=C1C=C(Nc2ccc(O)cc2)CC(c2ccco2)C1 (centres undefined)	5	18	-1	-5	0	-4
Cc1cc(C(=O)N2CCC2(C)C(=O)O)nn1C(C)(C)C (centres undefined)	9	x	x	x	x	x
CC1CCCCN1CCCNC(=O)C1CCN(c2nnc(-n3cccc3)s2)CC1 (centres undefined)	-4	-58	-2	0	-8	-7
O=C(NCCC(=O)N1CCN(S(=O)(=O)c2ccccc2Cl)CC1)Nc1ccccc1	26	x	x	x	x	x
N#Cc1ccc(N[C@@H]2CCN3C(=O)c4ccccc4[C@@H]3C[C@H]2O)cc1	-54	x	x	x	x	x
